Compounds with a hit are over-represented: about 2.3% of the library has one in this group of screens.
TRPC4 inh: inhibitors of mouse TRPC4 channel. HEK293 TRPC4beta/mu-opioid, DAMGO-evoked Fluo4 calcium flux; stronger effect = lower value. B-score at 10 µM. 300,000 tested, 0.39% active;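 active = B-score over 3 SD under the library average, no early fluorescence shift, positive overall ratio signal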
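Assay system – HEK293 line stably carrying TRPC4beta and mu-opioid receptor · Doses – single dose · Detection – Fluo4 calcium-dye fluorescence, kinetic read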
TRPC6 activator: mouse TRPC6 channel activation; Q61143; HEK293-TRPC6 membrane potential dye fluorescence; stronger effect = higher value; B-score at 10 µM; 310,000 tested, 0.13% active; AID 2550;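 active = B-score of the integrated fluorescence ratio above library mean plus 3 SD, and starting fluorescence ratio within library mean plus 5 SD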;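 note: higher score means more depolarization so channel activation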
Target sequence (Q61143 whole entry, looked up): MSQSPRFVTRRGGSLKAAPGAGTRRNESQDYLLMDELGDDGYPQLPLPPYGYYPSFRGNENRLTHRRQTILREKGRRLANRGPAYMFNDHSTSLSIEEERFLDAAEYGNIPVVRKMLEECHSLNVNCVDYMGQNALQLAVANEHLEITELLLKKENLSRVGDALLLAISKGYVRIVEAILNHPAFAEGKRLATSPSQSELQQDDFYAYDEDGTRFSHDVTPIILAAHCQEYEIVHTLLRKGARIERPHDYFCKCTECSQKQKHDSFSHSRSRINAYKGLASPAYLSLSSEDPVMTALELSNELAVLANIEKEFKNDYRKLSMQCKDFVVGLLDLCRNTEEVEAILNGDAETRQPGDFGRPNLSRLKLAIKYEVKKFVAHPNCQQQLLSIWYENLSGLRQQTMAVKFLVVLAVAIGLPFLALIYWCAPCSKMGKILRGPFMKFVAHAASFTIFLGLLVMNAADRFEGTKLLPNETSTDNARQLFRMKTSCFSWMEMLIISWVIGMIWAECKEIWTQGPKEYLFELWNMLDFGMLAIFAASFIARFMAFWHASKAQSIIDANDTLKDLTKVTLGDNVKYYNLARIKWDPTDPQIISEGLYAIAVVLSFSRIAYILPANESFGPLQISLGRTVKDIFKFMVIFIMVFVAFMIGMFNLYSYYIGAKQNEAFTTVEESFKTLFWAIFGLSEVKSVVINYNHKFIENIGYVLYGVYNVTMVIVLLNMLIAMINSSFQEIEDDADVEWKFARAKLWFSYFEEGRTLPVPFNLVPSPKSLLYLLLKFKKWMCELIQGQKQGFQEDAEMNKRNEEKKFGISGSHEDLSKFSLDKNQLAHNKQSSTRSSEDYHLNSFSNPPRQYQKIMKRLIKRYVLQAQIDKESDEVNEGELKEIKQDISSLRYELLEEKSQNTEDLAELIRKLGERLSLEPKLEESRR
TRPC4 potent: TRPC4 (mouse) allosteric potentiation; AID 2227; HEK293 TRPC4beta/mu-opioid, DAMGO EC20, Fluo-4 Ca2+ flux; stronger effect = higher value; B-score at 10 µM; 310,000 tested, 0.42% active;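 active = B-score of calcium response area above 5 SD of library B-scores, with initial fluorescence ratio within 5 SD of library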;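 note: B-score of integrated fluorescence ratio over time as area under calcium response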
TRPC4 act: opens the mouse TRPC4 cation channel. HEK293 TRPC4beta/mu-opioid, Fluo4 calcium fluorescence; stronger effect = higher value. B-score at 10 µM. 310,000 tested, 0.49% active;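 active = B-score above 5 SD of library B-scores, and initial fluorescence ratio not above library mean plus 5 SD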;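 note: positive B-score marks a calcium rise read as TRPC4 activation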
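Incubation: 45 min room-temperature Fluo4 loading, 110 s read / System: HEK293 cells stably co-expressing mouse TRPC4beta and mu-opioid receptor / Signal: Fluo4 fluorescence, kinetic / Control set: buffer (low) and maximal DAMGO (high) / Measure: integrated baseline-normalised fluorescence ratio, converted to per-well B score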
TRPC6 inh: inhibitors of mouse TRPC6 channel | B-score at 10 µM | 310,000 tested, 1.1% active | Q61143 | HEK293-TRPC6, membrane potential dye, ACh-evoked depolarization; stronger effect = lower value;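 active = B-score under library mean minus 3 SD, initial fluorescence not abnormally high, positive integrated signal ratio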;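 note: B-score derived from integrated fluorescence ratio over the kinetic read; more negative B-score means stronger inhibition of depolarization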
TRPC4 sel inh 2: second selectivity test of TRPC6 inhibitors: effect on mouse TRPC4. shares compounds with TRPC6 inh. HEK293 TRPC4/MOR, membrane potential dye fluorescence; channel activated by saturating DAMGO dose. inhibition, % at 10 µM. 920 tested, 42% active. AID 2776;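 active = compounds whose fluorescence signal differed from control wells by over 3 SD, either direction, in both duplicate plates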
TRPC4 spec: selectivity of TRPC6 inhibitors: effect on mouse TRPC4; 920 tested, 61% active; AID 2777; shares compounds with TRPC6 inh; activity change, negative = inhibition, % at 10 µM; HEK293 TRPC4/mu-opioid, membrane potential fluorescence;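 active = rise or fall in signal beyond 3 SD of buffer-only wells in both replicate plates, either sign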;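 note: integrated kinetic ratio of fluorescence range over baseline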
HEK293 MPD ctr 2-1: second check of TRPC6 inhibitor effects in parental HEK293 cells; parental HEK293 membrane potential dye fluorescence; maximal acetylcholine challenge after compound addition; AID 2779; shares compounds with TRPC6 inh; 920 tested, 31% active; signal change vs control, % at 10 µM;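 active = membrane potential signal moving either way by over 3 SD of the maximum-effect control, in both duplicate plates, meaning non-specific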
HEK293 MPD ctr-1: parental HEK293 nonspecific activity of TRPC6 inhibitors. membrane potential signal change, % at 10 µM. shares compounds with TRPC6 inh. 920 tested, 60% active. parental HEK293 membrane potential dye fluorescence;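 active = membrane potential signal shifting up or down by more than 3 SD of buffer-only wells, on both duplicate plates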
HEK293 MPD ctr-2: counter-screen for TRPC6 modulators: effect in parental HEK293 cells; 2,400 tested, 51% active; membrane potential dye fluorescence; membrane potential signal change, % at 10 µM; shares compounds with TRPC6 inh;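 active = membrane potential signal moves up or down beyond 5 SD from buffer-only wells, on both duplicate plates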
HEK293 MPD ctr 2-2: second counter-screen for TRPC6 modulators: effect in parental HEK293 cells; shares compounds with TRPC6 inh; membrane potential dye fluorescence; after compound, maximal acetylcholine stimulation; inhibition, % at 10 µM; 2,400 tested, 14% active; AID 488926;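 active = membrane potential signal drops by more than 5 SD from the mean control signal, in both duplicate plates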;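 note: plate controls were acetylcholine ECmax control wells for no effect and buffer only wells for full effect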
TRPC4/MOR mod: mouse TRPC4 off-target activity of TRPC6 modulators. percent change from control (negative = decrease, positive = increase), % at 10 µM. 2,400 tested, 69% active. shares compounds with TRPC6 inh. HEK293 TRPC4/mu-opioid, membrane potential fluorescence;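 active = membrane potential signal moved up or down beyond 5 SD of buffer control wells, in both duplicate plates, actives on both sides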;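 note: plate controls were assay buffer wells for no effect and DAMGO maximal-effect wells for full effect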
TRPC4 ctr inh 2: mouse TRPC4 off-target activity of TRPC6 modulators, second screen | shares compounds with TRPC6 inh | HEK293 TRPC4/mu-opioid, membrane potential dye fluorescence; stimulated with maximal-effect DAMGO | inhibition, % at 10 µM | 2,400 tested, 55% active | AID 488928;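 active = drop in membrane potential signal beyond 5 SD of the control wells in both duplicate plates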;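 note: TRPC4 counter screen for TRPC6 hits run under conditions tuned for TRPC6 not TRPC4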
TRPC6 inh conf: mouse TRPC6 inhibitor confirmation; shares compounds with TRPC6 inh; HEK293-TRPC6, membrane potential dye, ACh-evoked depolarization; inhibition, % at 10 µM; 3,300 tested, 43% active;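 active = fluorescence ratio falls more than 5 SD below the full-stimulation control mean, in both duplicate runs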;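 note: integrated fluorescence ratio of peak minus minimum over baseline after agonist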
TRPC6 act conf: confirmation of mouse TRPC6 activators | HEK293-TRPC6 membrane potential dye fluorescence, FDSS | 2,800 tested, 11% active | AID 488961 | shares compounds with TRPC6 inh | activation, % at 10 µM;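 active = ratio signal rise beyond 5 SD above unstimulated control wells' mean, seen in both duplicate runs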;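 note: plate controls were buffer EC0 wells for no effect and acetylcholine ECmax response for full effect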
The depositor's hits bear a star.

How did COC(=O)CSc1cccc2c1C(=O)CC2c1ccccc1 (stereo not drawn) do in these assays?
TRPC4 inh: inactive; TRPC6 activator: inactive; TRPC4 potent: inactive; TRPC4 act: inactive; TRPC6 inh: -7.69*; TRPC4 sel inh 2: inactive; TRPC4 spec: 1.9%*; HEK293 MPD ctr 2-1: inactive; HEK293 MPD ctr-1: 3.3%*; TRPC6 inh conf: inactive

Results for COc1ccc(/C=N/NC(=O)c2ccc3nc[nH]c3c2)cc1 ?
TRPC4 inh: inactive; TRPC6 activator: inactive; TRPC4 potent: inactive; TRPC4 act: inactive; TRPC6 inh: inactive

What do the screens show for `COC(=O)c1cc(C(=O)c2c(C)cc3ccccn23)cc([N+](=O)[O-])c1`?
TRPC4 inh: inactive; TRPC6 activator: inactive; TRPC4 potent: inactive; TRPC4 act: inactive; TRPC6 inh: inactive

What do the screens show for `Cc1cc2nc3ccc(N(C)C)cc3nc2cc1N`?
TRPC4 inh: inactive; TRPC6 activator: inactive; TRPC4 potent: inactive; TRPC4 act: inactive; TRPC6 inh: -6.42*; HEK293 MPD ctr-2: -82.0%*; HEK293 MPD ctr 2-2: inactive; TRPC4/MOR mod: -42.0%*; TRPC4 ctr inh 2: inactive; TRPC6 inh conf: inactive; TRPC6 act conf: inactive

Results for Cc1ccc2nc(C)c3c(c2c1)COC3 ?
TRPC4 inh: inactive; TRPC6 activator: inactive; TRPC4 potent: inactive; TRPC4 act: inactive; TRPC6 inh: -6.28*; HEK293 MPD ctr-2: -165.0%*; HEK293 MPD ctr 2-2: 84.0%*; TRPC4/MOR mod: -27.0%*; TRPC4 ctr inh 2: 47.0%*; TRPC6 inh conf: 43.5%*; TRPC6 act conf: inactive

What do the screens show for `O=C(Cc1ccccc1F)NC1CCCc2ccccc21` (stereo not drawn)?
TRPC4 inh: inactive; TRPC6 activator: inactive; TRPC4 potent: inactive; TRPC4 act: inactive; TRPC6 inh: inactive

Results for CN1C2CCC1CC(OC(c1ccccc1)c1ccccc1)C2 (stereo not drawn) ?
TRPC4 inh: inactive; TRPC6 activator: inactive; TRPC4 potent: inactive; TRPC4 act: inactive; TRPC6 inh: -7.06*; TRPC4 sel inh 2: 68.0%*; TRPC4 spec: 18.6%*; HEK293 MPD ctr 2-1: inactive; HEK293 MPD ctr-1: 13.7%*; TRPC6 inh conf: 69.2%*

What do the screens show for `COc1ccccc1Nc1nc(NCC2CCCO2)c2ccccc2n1` (stereo not drawn)?
TRPC4 inh: -7*; TRPC6 activator: inactive; TRPC4 potent: inactive; TRPC4 act: inactive; TRPC6 inh: -8.76*; TRPC4 sel inh 2: 32.0%*; TRPC4 spec: -12.6%*; HEK293 MPD ctr 2-1: inactive; HEK293 MPD ctr-1: -139.0%*; TRPC6 inh conf: 112.2%*; TRPC6 act conf: inactive

Results for O=C(Nc1ccccc1)c1nccn1Cc1ccc(F)cc1 ?
TRPC4 inh: inactive; TRPC6 activator: inactive; TRPC4 potent: inactive; TRPC4 act: inactive; TRPC6 inh: inactive

How did COc1ccc(NC(=O)CSCC(=O)N(C)CC(=O)Nc2ccc(Cl)c(C(F)(F)F)c2)cc1 do in these assays?
TRPC4 inh: inactive; TRPC6 activator: inactive; TRPC4 potent: inactive; TRPC4 act: inactive; TRPC6 inh: inactive

What do the screens show for `CCOc1ccccc1C(=O)Nc1cccc2cccnc12`?
TRPC4 inh: inactive; TRPC6 activator: inactive; TRPC4 potent: inactive; TRPC4 act: inactive; TRPC6 inh: inactive

How did COc1ccccc1Nc1nc(NCCO)c2ccccc2n1 do in these assays?
TRPC4 inh: inactive; TRPC6 activator: inactive; TRPC4 potent: inactive; TRPC4 act: inactive; TRPC6 inh: inactive

Results for Cc1nc(Cc2nnc(SC(C)C(=O)Nc3cccc(C#N)c3)o2)cs1 (stereo not drawn) ?
TRPC4 inh: inactive; TRPC6 activator: inactive; TRPC4 potent: inactive; TRPC4 act: inactive; TRPC6 inh: inactive

Results for COc1ccc(CCNC(=O)CCn2c(=O)c3cccn3c3ccc(F)cc32)c(OC)c1OC ?
TRPC4 inh: inactive; TRPC6 activator: inactive; TRPC4 potent: inactive; TRPC4 act: inactive; TRPC6 inh: inactive

Results for COc1ccc(OC)c(Nc2nc(NCCO)c3ccccc3n2)c1 ?
TRPC4 inh: -5*; TRPC6 activator: inactive; TRPC4 potent: inactive; TRPC4 act: inactive; TRPC6 inh: -9.02*; TRPC4 sel inh 2: 44.5%*; TRPC4 spec: -23.7%*; HEK293 MPD ctr 2-1: 32.0%*; HEK293 MPD ctr-1: -274.0%*; TRPC6 inh conf: 78.7%*; TRPC6 act conf: inactive

How did Cc1ccc(S(=O)(=O)N2CCC(=O)N(CCOC(=O)Nc3cc(C)cc(C)c3)CC2)cc1 do in these assays?
TRPC4 inh: inactive; TRPC6 activator: 14.3*; TRPC4 potent: inactive; TRPC4 act: inactive; TRPC6 inh: -8.28*; HEK293 MPD ctr-2: inactive; HEK293 MPD ctr 2-2: inactive; TRPC4/MOR mod: 12.5%*; TRPC4 ctr inh 2: inactive; TRPC6 inh conf: 90.0%*; TRPC6 act conf: 141.5%*
